Reference: ChEMBL document CHEMBL1649376 (Eur J Med Chem, 2011)

What was measured:
[1] = Chemical stability of the compound in basic medium assessed as half life at pH 10 after 6 hrs by RP-HPLC analysis; format: physicochemical
Summary of the method: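 Run in 0.1 M phosphate buffer, pH 10, at 37.0 ± 0.5 °C, compound 100 µM final (from 10 mM methanol stock); RP-HPLC every 30 min quantifying parent and oxime; ring opening treated as first-order for half-life; triplicate incubations.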

[2] = Chemical stability of the compound in acidic medium at pH 1 after 6 hrs by RP-HPLC analysis; format: physicochemical; details: buffer, pH 1, 6 h
Summary of the method: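 Compound added from 10 mM methanol stock into 0.1 M HCl (pH 1) at 37 °C, final 100 µM; held at 37.0 ± 0.5 °C and analysed by RP-HPLC every 30 min for unchanged compound and oxime product; triplicate incubations; C8 column, methanol/water with 0.1% TFA.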

[3] = Chemical stability of the compound in phosphate buffer at pH 7.4 assessed as half life at 100 uM after 30 mins by RP-HPLC analysis; format: physicochemical
Summary of the method: (§1)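 10 mM methanol stock diluted into 50 mM phosphate buffer pH 7.4 prewarmed to 37 °C, final 100 µM; maintained at 37.0 ± 0.5 °C, sampled every 30 min by RP-HPLC (C8, methanol/water 0.1% TFA) for parent loss and oxime formation; first-order kinetics for t1/2; triplicate.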

[4] = Dissociation constant, pKa of the compound by potentiometric titration; format: physicochemical
Summary of the method: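 Potentiometric titration under N2 at 25.0 ± 0.1 °C; about 1 mM compound in at least five water–methanol mixtures (24-58 wt% MeOH), ionic strength 0.15 M KCl, acidified to pH 1.8 with 0.5 N HCl, titrated with 0.5 N KOH to pH 10.5; aqueous pKa by Yasuda-Shedlovsky extrapolation to zero cosolvent.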

[5] = target: Dihydroorotate dehydrogenase (quinone), mitochondrial (Rattus norvegicus, UniProt Q63707); assay: Inhibition of DHODH in Wistar rat liver homogenates by DCIP reduction assay; format: tissue-based
[6] = Chemical stability of the compound in phosphate buffer at pH 7.4 assessed as unchanged compound level at 100 uM after 24 hrs by RP-HPLC analysis; format: physicochemical; details: read-out: Stability; summary of the method: as §1

Sequence of Dihydroorotate dehydrogenase (quinone), mitochondrial (Q63707 whole entry): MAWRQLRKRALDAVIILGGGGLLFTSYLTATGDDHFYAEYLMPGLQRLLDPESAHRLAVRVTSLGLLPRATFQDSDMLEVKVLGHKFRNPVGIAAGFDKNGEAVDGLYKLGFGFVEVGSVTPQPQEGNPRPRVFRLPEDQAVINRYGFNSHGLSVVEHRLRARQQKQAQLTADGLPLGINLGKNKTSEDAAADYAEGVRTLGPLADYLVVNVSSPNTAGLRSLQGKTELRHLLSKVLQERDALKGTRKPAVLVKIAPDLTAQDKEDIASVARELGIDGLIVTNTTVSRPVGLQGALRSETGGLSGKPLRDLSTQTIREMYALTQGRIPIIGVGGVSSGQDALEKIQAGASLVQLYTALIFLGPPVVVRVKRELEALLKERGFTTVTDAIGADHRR

Compound | half-life at 100 µM [3] [h] | pKa [4] | further results
O=C(Nc1ccc(C(F)(F)F)cc1)c1cnon1 | 1.38 | – | half-life [1]: < 0.0167 h; Stability [2]: Stable
O=C(Nc1cccc(C(F)(F)F)c1)c1cnon1 | 1.68 | – | –
O=C(Nc1cc(C(F)(F)F)cc(C(F)(F)F)c1)c1cnon1 | 1.52 | – | –
O=C(Nc1ccc(F)cc1)c1cnon1 | 1.48 | – | –
O=C(Nc1cccc(F)c1)c1cnon1 | 1.81 | – | –
O=C(Nc1ccccc1F)c1cnon1 | 1.7 | – | –
O=C(Nc1cc(F)cc(F)c1)c1cnon1 | 1.53 | – | –
O=C(Nc1ccc([N+](=O)[O-])cc1)c1cnon1 | 1.15 | – | –
O=C(Nc1ccccc1)c1cnon1 | 2.06 | – | –
Cc1ccc(NC(=O)c2cnon2)cc1 | 1.89 | – | –
COc1ccc(NC(=O)c2cnon2)cc1 | 1.77 | – | –
O=C(Nc1ccc(-c2ccccc2)cc1)c1cnon1 | 1.28 | – | –
N#C/C(=N\O)C(=O)Nc1ccc(C(F)(F)F)cc1 | – | 4.87 | IC50 [5]: 60 µM
N#C/C(=N\O)C(=O)Nc1cccc(C(F)(F)F)c1 | – | 4.88 | –
N#C/C(=N\O)C(=O)Nc1cc(C(F)(F)F)cc(C(F)(F)F)c1 | – | 4.73 | –
N#C/C(=N\O)C(=O)Nc1ccc(F)cc1 | – | 5.01 | –
N#C/C(=N\O)C(=O)Nc1cccc(F)c1 | – | 4.92 | –
N#C/C(=N\O)C(=O)Nc1ccccc1F | – | 4.87 | –
N#C/C(=N\O)C(=O)Nc1cc(F)cc(F)c1 | – | 4.81 | –
N#C/C(=N\O)C(=O)Nc1ccc([N+](=O)[O-])cc1 | – | 4.61 | –
N#C/C(=N\O)C(=O)Nc1ccccc1 | – | 5.12 | –
Cc1ccc(NC(=O)/C(C#N)=N/O)cc1 | – | 5.07 | –
COc1ccc(NC(=O)/C(C#N)=N/O)cc1 | – | 5.08 | –
N#C/C(=N\O)C(=O)Nc1ccc(-c2ccccc2)cc1 | – | 5.03 | –
N#CC(C(=O)Nc1ccc(C(F)(F)F)cc1)=[N+]([O-])[O-] | – | – | IC50 [5]: 17 µM
N#CC(C(=O)Nc1ccc([N+](=O)[O-])cc1)=[N+]([O-])[O-] | – | – | IC50 [5]: 74 µM
N#CC(C(=O)Nc1ccc(-c2ccccc2)cc1)=[N+]([O-])[O-] | – | – | IC50 [5]: 26 µM
Cc1oncc1C(=O)Nc1ccc(C(F)(F)F)cc1 [LEFLUNOMIDE] | > 24 | – | half-life [1]: 1.17 h; IC50 [5]: 1.6 µM; Stability [2]: Stable; remaining at 24 h, 100 µM [6]: 80%
